Measurements: ChEMBL document CHEMBL3739271, “Synthesis and evaluation of a series of resveratrol analogues as potent anti-cancer agents that target tubulin” (2015)

Assays:
Type in all cases: functional
[1] = test system: NCI/ADR-RES; assay: Cytotoxicity against human NCI/ADR-RES cells by SRB assay
Procedure, shortened: (§1)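 NCI 60 human tumor cell line panel, sulforhodamine B (SRB) protein-stain read-out. Compounds were first screened at a single dose of 10^-5 M, and selected compounds were then tested in a five-dose format. GI50 is the drug concentration giving a 50% reduction in net protein increase relative to control cells.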

[2] = Cytotoxicity against human HCT15 cells by SRB assay; conditions: HCT-15; procedure, shortened: as §1
[3] = test system: CAKI-1; assay: Cytotoxicity against human CAKI-1 cells by SRB assay; procedure, shortened: as §1
[4] = test system: A549; assay: Cytotoxicity against human A549 cells by SRB assay; procedure, shortened: as §1
[5] = test system: SK-MEL-2; assay: Cytotoxicity against human SK-MEL-2 cells by SRB assay; procedure, shortened: as §1
[6] = Cytotoxicity against human OVCAR3 cells by SRB assay; conditions: OVCAR-3; procedure, shortened: as §1
[7] = Cytotoxicity against human RPMI8226 cells by SRB assay; conditions: RPMI-8226; procedure, shortened: as §1
[8] = Cytotoxicity against human OVCAR4 cells by SRB assay; conditions: OVCAR-4; procedure, shortened: as §1
[9] = Cytotoxicity against human SF539 cells by SRB assay; conditions: SF-539; procedure, shortened: as §1
[10] = Cytotoxicity against human COLO205 cells by SRB assay; conditions: COLO 205; procedure, shortened: as §1
[11] = test system: SK-MEL-28; assay: Cytotoxicity against human SK-MEL-28 cells by SRB assay; procedure, shortened: as §1
[12] = test system: U-251; assay: Cytotoxicity against human U251 cells by SRB assay; procedure, shortened: as §1
[13] = Cytotoxicity against human HOP92 cells by SRB assay; conditions: HOP-92; procedure, shortened: as §1
[14] = Cytotoxicity against human HL-60(TB) cells by SRB assay
Procedure, shortened: (§2)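 NCI 60-cell-line panel using sulforhodamine B protein stain. Initial single-dose screen at 10^-5 M, then five-dose testing. GI50 is the drug concentration giving a 50% reduction in net protein increase relative to control cells.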

[15] = Cytotoxicity against human UACC62 cells by SRB assay; conditions: UACC-62; procedure, shortened: as §1
[16] = test system: MCF7; assay: Cytotoxicity against human MCF7 cells by SRB assay; procedure, shortened: as §1
[17] = Cytotoxicity against human HCC2998 cells by SRB assay; conditions: HCC 2998; procedure, shortened: as §1
[18] = test system: SK-MEL-5; assay: Cytotoxicity against human SK-MEL-5 cells by SRB assay; procedure, shortened: as §1
[19] = Cytotoxicity against human SKOV3 cells by SRB assay; conditions: SK-OV-3; procedure, shortened: as §1
[20] = test system: K562; assay: Cytotoxicity against human K562 cells by SRB assay; procedure, shortened: as §1
[21] = test system: NCI-H522; assay: Cytotoxicity against human NCI-H522 cells by SRB assay; procedure, shortened: as §1
[22] = test system: MDA-MB-231; assay: Cytotoxicity against human MDA-MB-231 cells by SRB assay; procedure, shortened: as §1
[23] = Cytotoxicity against human Hs578T cells by SRB assay; conditions: Hs-578T; procedure, shortened: as §1
[24] = Cytotoxicity against human UO31 cells by SRB assay; conditions: UO-31; procedure, shortened: as §1
[25] = Cytotoxicity against human SNB19 cells by SRB assay; conditions: SNB-19; procedure, shortened: as §1
[26] = Cytotoxicity against human HOP62 cells by SRB assay; conditions: HOP-62; procedure, shortened: as §1
[27] = test system: MDA-MB-435; assay: Cytotoxicity against human MDA-MB-435 cells by SRB assay; procedure, shortened: as §1
[28] = Cytotoxicity against human MOLT4 cells by SRB assay; conditions: MOLT-4; procedure, shortened: as §1
[29] = Cytotoxicity against human LOXIMVI cells by SRB assay; conditions: LOX IMVI; procedure, shortened: as §2
[30] = test system: 786-0; assay: Cytotoxicity against human 786-0 cells by SRB assay; procedure, shortened: as §1
[31] = Cytotoxicity against human SF268 cells by SRB assay; conditions: SF-268; procedure, shortened: as §1
[32] = test system: KM12; assay: Cytotoxicity against human KM12 cells by SRB assay; procedure, shortened: as §1
[33] = test system: M14; assay: Cytotoxicity against human M14 cells by SRB assay; procedure, shortened: as §1
[34] = Cytotoxicity against human SNB75 cells by SRB assay; conditions: SNB-75; procedure, shortened: as §1
[35] = Cytotoxicity against human HCT116 cells by SRB assay; conditions: HCT-116; procedure, shortened: as §1
[36] = Cytotoxicity against human SW620 cells by SRB assay; conditions: SW-620; procedure, shortened: as §1
[37] = test system: SR; assay: Cytotoxicity against human SR cells by SRB assay; procedure, shortened: as §1
[38] = Cytotoxicity against human SF295 cells by SRB assay; conditions: SF-295; procedure, shortened: as §1
[39] = test system: MDA-MB-468; assay: Cytotoxicity against human MDA-MB-468 cells by SRB assay; procedure, shortened: as §1
[40] = test system: A498; assay: Cytotoxicity against human A498 cells by SRB assay; procedure, shortened: as §1
[41] = test system: HT-29; assay: Cytotoxicity against human HT-29 cells by SRB assay; procedure, shortened: as §1
[42] = test system: ACHN; assay: Cytotoxicity against human ACHN cells by SRB assay; procedure, shortened: as §1
[43] = test system: CCRF-CEM; assay: Cytotoxicity against human CCRF-CEM cells by SRB assay; procedure, shortened: as §1
[44] = Cytotoxicity against human IGROV1 cells by SRB assay; conditions: IGROV-1; procedure, shortened: as §2
[45] = test system: NCI-H23; assay: Cytotoxicity against human NCI-H23 cells by SRB assay; procedure, shortened: as §1

COc1cc(/C=C(\C#N)c2cc(OC)c(OC)c(OC)c2)cc(OC)c1
GI50 [1]: 3250 nM | GI50 [2]: 4470 nM | GI50 [3]: 6190 nM | GI50 [4]: 6350 nM | GI50 [5]: 5440 nM | GI50 [6]: 6690 nM | GI50 [7]: 6640 nM | GI50 [8]: 7480 nM | GI50 [9]: 6600 nM | GI50 [10]: 5160 nM | GI50 [11]: 14000 nM | GI50 [12]: 7820 nM | GI50 [13]: 3570 nM | GI50 [14]: 68600 nM | GI50 [15]: 2420 nM | GI50 [16]: 4350 nM | GI50 [17]: 97000 nM | GI50 [18]: 4700 nM | GI50 [19]: 14400 nM | GI50 [20]: 3140 nM | GI50 [21]: 20500 nM | GI50 [22]: 4830 nM | GI50 [23]: 16700 nM | GI50 [24]: 1920 nM | GI50 [25]: 5460 nM | GI50 [26]: 7630 nM | GI50 [27]: 1630 nM | GI50 [28]: 28200 nM | GI50 [29]: 5310 nM | GI50 [30]: 13000 nM | GI50 [31]: 25300 nM | GI50 [32]: 4970 nM | GI50 [33]: 4450 nM | GI50 [34]: 2670 nM | GI50 [35]: 6050 nM | GI50 [36]: 5170 nM | GI50 [37]: 4140 nM | GI50 [38]: 5330 nM | GI50 [39]: 3440 nM | GI50 [40]: 1290 nM | GI50 [41]: 4240 nM | GI50 [42]: 9780 nM | GI50 [43]: 51200 nM | GI50 [44]: 14600 nM | GI50 [45]: 43000 nM

COc1ccc(/C=C(\C#N)c2cc(OC)c(OC)c(OC)c2)cc1
GI50 [1]: < 10 nM | GI50 [2]: < 10 nM | GI50 [4]: 10 nM | GI50 [5]: 80 nM | GI50 [6]: < 10 nM | GI50 [7]: 30 nM | GI50 [8]: 10 nM | GI50 [9]: < 10 nM | GI50 [10]: 10 nM | GI50 [12]: 20 nM | GI50 [13]: 20 nM | GI50 [14]: 20 nM | GI50 [15]: < 10 nM | GI50 [16]: < 10 nM | GI50 [17]: 40 nM | GI50 [18]: 10 nM | GI50 [19]: < 10 nM | GI50 [20]: < 10 nM | GI50 [21]: < 10 nM | GI50 [22]: 30 nM | GI50 [23]: < 10 nM | GI50 [24]: < 10 nM | GI50 [25]: 60 nM | GI50 [26]: 30 nM | GI50 [27]: < 10 nM | GI50 [28]: 30 nM | GI50 [29]: 10 nM | GI50 [30]: 20 nM | GI50 [31]: 40 nM | GI50 [32]: < 10 nM | GI50 [33]: 10 nM | GI50 [34]: < 10 nM | GI50 [35]: < 10 nM | GI50 [36]: 10 nM | GI50 [37]: < 10 nM | GI50 [38]: < 10 nM | GI50 [39]: 20 nM | GI50 [40]: < 10 nM | GI50 [41]: < 10 nM | GI50 [42]: 10 nM | GI50 [43]: 30 nM | GI50 [44]: 20 nM | GI50 [45]: 50 nM

COc1ccc(/C=C/c2cc(OC)cc(OC)c2/C=C(\C#N)c2ccc(OC)cc2)cc1
GI50 [1]: 650 nM | GI50 [2]: 650 nM | GI50 [3]: 500 nM | GI50 [4]: 910 nM | GI50 [6]: 630 nM | GI50 [7]: 1160 nM | GI50 [8]: 500 nM | GI50 [9]: 270 nM | GI50 [10]: 1240 nM | GI50 [11]: 750 nM | GI50 [12]: 640 nM | GI50 [14]: 1660 nM | GI50 [15]: 700 nM | GI50 [16]: 390 nM | GI50 [17]: 2490 nM | GI50 [18]: 2280 nM | GI50 [19]: 1350 nM | GI50 [20]: 430 nM | GI50 [21]: 240 nM | GI50 [22]: 2780 nM | GI50 [23]: 680 nM | GI50 [24]: 810 nM | GI50 [25]: > 100000 nM | GI50 [26]: 970 nM | GI50 [27]: 240 nM | GI50 [28]: 4380 nM | GI50 [30]: 1720 nM | GI50 [31]: 4710 nM | GI50 [32]: 780 nM | GI50 [33]: 1380 nM | GI50 [34]: 470 nM | GI50 [35]: 490 nM | GI50 [36]: 500 nM | GI50 [37]: 910 nM | GI50 [38]: 360 nM | GI50 [39]: 1720 nM | GI50 [40]: 380 nM | GI50 [41]: 690 nM | GI50 [42]: 830 nM | GI50 [43]: 750 nM | GI50 [44]: 2350 nM
